Data on one compound can be found in ChEMBL document CHEMBL2021876, “New pyridobenzoxazepine derivatives derived from 5-(4-methylpiperazin-1-yl)-8-chloro-pyrido[2,3-b][1,5]benzoxazepine (JL13): chemical synthesis and pharmacological evaluation” (J Med Chem, 2012).

Data set [1] in a line: In vivo displacement of [3H]Nemonapride from dopamine D4 receptor in Sprague-Dawley rat dorsolateral frontal cortex at 13.75 mg/kg, ip qd for 28 days by autoradiography relative to control. In kind it is functional. As to conditions: route intraperitoneal. Background: In a radioligand displacement assay an active substance lowers the binding of a labelled ligand.
A short description of data set [2]: In vivo displacement of [3H]Nemonapride from dopamine D4 receptor in Sprague-Dawley rat nucleus accumbens at 13.75 mg/kg, ip qd for 28 days by autoradiography relative to control. It is filed as functional. As to conditions: route intraperitoneal.
For data set [3], the system named is Caudate-putamen. In words: In vivo displacement of [3H]Nemonapride from dopamine D4 receptor in Sprague-Dawley rat lateral part of caudate putamen at 13.75 mg/kg, ip qd for 28 days by autoradiography relative to control. As to conditions: route intraperitoneal. In kind it is functional.
Data set [4] concerns the target Serotonin 1a (5-HT1a) receptor/Adrenergic receptor alpha-1 (Rattus norvegicus) (UniProt P15823+P23944+P43140+P19327). In words: In vivo displacement of [3H]8-OH-DPAT from 5HT1A receptor in Sprague-Dawley rat nucleus accumbens at 13.75 mg/kg, ip qd for 28 days by autoradiography relative to control. It is filed as functional, organism-based. Set-up: dose 13.75 mg/kg. The gist of the method:
(§1)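 Male Sprague-Dawley rats (200−225 g, N = 8/group) dosed ip once daily for 28 days, vehicle controls, decapitated; 10 μm frozen coronal sections. Preincubation 1 h RT in 50 mM Tris-HCl pH 7.6, 0.1% ascorbic acid, 4 mM CaCl2, 10 μM pargyline; then 1 h RT with 2.0 nM [3H]8-OH-DPAT. Nonspecific: 1 μM 5-HT. Saturating conditions; binding in fmol/mg tissue, % of control, mean ± SEM.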

Data set [5] deals with Caudate-putamen. Put plainly: In vivo displacement of [3H]8-OH-DPAT from 5HT1A receptor in Sprague-Dawley rat medial part of caudate putamen at 13.75 mg/kg, ip qd for 28 days by autoradiography relative to control. It is filed as functional. The settings on record: route intraperitoneal. The gist of the method:
as §1

A short description of data set [6]: In vivo displacement of [3H]Ketanserin from 5HT2A receptor in Sprague-Dawley rat dorsolateral frontal cortex at 13.75 mg/kg, ip qd for 28 days by autoradiography relative to control. In kind it is functional. The settings on record: route intraperitoneal. The gist of the method: (§2)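 Rats (male Sprague-Dawley, N = 8/group) given daily ip injections for 28 days versus vehicle. Brain sections preincubated 1 h RT in 50 mM Tris-HCl pH 7.7, then 1 h RT with 3.0 nM [3H]ketanserin plus 1 μM prazosin and 100 nM tetrabenazine. Nonspecific: 1 μM methysergide. Washes 2 × 30 min ice-cold. Readout fmol/mg tissue as % of control, mean ± SEM.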

The subject of data set [7] is Hippocampus. Put plainly: In vivo displacement of [3H]Ketanserin from 5HT2A receptor in Sprague-Dawley rat hippocampus CA1 region at 13.75 mg/kg, ip qd for 28 days by autoradiography relative to control. As to conditions: route intraperitoneal. In kind it is functional. The procedure, abridged:
as §2

The target of data set [8] is 5-hydroxytryptamine receptor 2A (Homo sapiens, UniProt P28223). Put plainly: Displacement of [3H]ketanserin from human recombinant 5HT2A receptor expressed in CHO cells after 60 mins by liquid scintillation counting. In kind it is cell-based.
Chain of 5-hydroxytryptamine receptor 2A (P28223 whole entry): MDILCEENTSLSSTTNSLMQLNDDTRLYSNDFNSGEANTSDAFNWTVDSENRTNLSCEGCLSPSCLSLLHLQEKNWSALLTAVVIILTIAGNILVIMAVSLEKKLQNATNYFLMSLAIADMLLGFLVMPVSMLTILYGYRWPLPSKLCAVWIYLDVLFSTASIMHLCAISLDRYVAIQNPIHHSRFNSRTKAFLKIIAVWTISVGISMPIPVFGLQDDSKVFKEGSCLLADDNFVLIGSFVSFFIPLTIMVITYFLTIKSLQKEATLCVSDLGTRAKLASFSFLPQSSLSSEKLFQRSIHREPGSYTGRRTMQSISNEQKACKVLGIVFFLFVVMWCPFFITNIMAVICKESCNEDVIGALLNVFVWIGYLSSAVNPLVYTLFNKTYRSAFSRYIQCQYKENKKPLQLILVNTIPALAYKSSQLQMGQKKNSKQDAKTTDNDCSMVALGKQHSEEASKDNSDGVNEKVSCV
Data set [9] addresses T1, 5-hydroxytryptamine receptor 1A (Homo sapiens, UniProt P08908).
T1 sequence (P08908 whole entry): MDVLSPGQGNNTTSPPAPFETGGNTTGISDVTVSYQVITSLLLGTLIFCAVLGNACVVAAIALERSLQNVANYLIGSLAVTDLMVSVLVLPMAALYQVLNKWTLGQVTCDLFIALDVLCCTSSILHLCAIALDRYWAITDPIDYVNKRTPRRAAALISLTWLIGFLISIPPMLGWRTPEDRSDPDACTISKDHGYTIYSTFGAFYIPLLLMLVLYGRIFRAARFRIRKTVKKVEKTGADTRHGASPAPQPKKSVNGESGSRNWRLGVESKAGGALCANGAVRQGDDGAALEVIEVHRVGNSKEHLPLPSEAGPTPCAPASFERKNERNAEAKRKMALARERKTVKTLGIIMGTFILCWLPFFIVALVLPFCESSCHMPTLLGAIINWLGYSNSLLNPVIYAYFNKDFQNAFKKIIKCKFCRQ
Put plainly: Displacement of [3H]8-OH-DPAT from human recombinant 5HT1A receptor expressed in CHO cells after 60 mins by liquid scintillation counting. It is filed as cell-based.

A short description of data set [10]: Lipophilicity, log K of the compound in IAM-PC-DD2 HPLC column by UV method. In kind it is physicochemical. As to conditions: artificial membrane.
Data set [11] deals with T2, D(4) dopamine receptor (Homo sapiens) (UniProt P21917).
T2 sequence (whole entry): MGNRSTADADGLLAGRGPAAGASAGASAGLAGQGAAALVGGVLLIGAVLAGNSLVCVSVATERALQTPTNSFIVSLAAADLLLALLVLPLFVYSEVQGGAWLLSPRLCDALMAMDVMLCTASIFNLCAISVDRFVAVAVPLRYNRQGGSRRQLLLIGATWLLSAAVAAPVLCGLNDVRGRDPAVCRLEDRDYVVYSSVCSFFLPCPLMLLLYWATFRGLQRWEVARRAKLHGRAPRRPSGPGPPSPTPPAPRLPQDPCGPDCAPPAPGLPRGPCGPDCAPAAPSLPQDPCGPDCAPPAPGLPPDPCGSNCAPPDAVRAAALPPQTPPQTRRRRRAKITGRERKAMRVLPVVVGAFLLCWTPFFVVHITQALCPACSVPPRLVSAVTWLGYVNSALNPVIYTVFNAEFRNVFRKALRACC
In words: Displacement of [3H]-YM09151-2 from human cloned dopamine D4 receptor expressed in insect Sf9 cells at 10^-6 M after 60 mins by liquid scintillation counting.

Data set [12] is described as follows: In vivo displacement of [3H]SCH-23390 from dopamine D1 receptor in Sprague-Dawley rat medial-prefrontal cortex at 13.75 mg/kg, ip qd for 28 days by autoradiography relative to control. It is filed as functional. The settings on record: route intraperitoneal. The gist of the method: (§3)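 Forebrain sections from male Sprague-Dawley rats (N = 8/group) after 28 days of daily ip injections versus vehicle. Incubation 1 h RT in 50 mM Tris-HCl pH 7.4, 120 mM NaCl, 5 mM KCl, 2 mM CaCl2, 1 mM MgCl2 with 1 nM [3H]SCH-23390 and 100 nM ketanserin. Nonspecific: 1 μM cis-flupenthixol. Saturating conditions; fmol/mg tissue, % of control.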

Data set [13] has as its system Caudate-putamen. In words: In vivo displacement of [3H]SCH-23390 from dopamine D1 receptor in Sprague-Dawley rat lateral part of caudate putamen at 13.75 mg/kg, ip qd for 28 days by autoradiography relative to control. It is filed as functional. As to conditions: route intraperitoneal. The procedure, abridged: as §3
For data set [14], the target named is D(2) dopamine receptor (Rattus norvegicus) (UniProt P61169). Put plainly: In vivo displacement of [3H]Nemonapride from dopamine D2 receptor in Sprague-Dawley rat nucleus accumbens at 13.75 mg/kg, ip qd for 28 days by autoradiography relative to control. Set-up: dose 13.75 mg/kg. It is filed as functional, organism-based. The procedure, abridged: (§4)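 Male Sprague-Dawley rats, N = 8/group, daily ip dosing for 28 days with vehicle controls; cryostat sections (10 μm) preincubated 1 h RT. Incubation 1 h RT in 50 mM Tris-HCl pH 7.4, 120 mM NaCl, 5 mM KCl, 2 mM CaCl2, 1 mM MgCl2 with 1 nM [3H]nemonapride, 0.5 μM DTG, 0.1 μM pindolol. Nonspecific: 10 μM S(−)-sulpiride. Values fmol/mg tissue, % of control.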
Chain of D(2) dopamine receptor (Rattus norvegicus) (P61169 whole entry): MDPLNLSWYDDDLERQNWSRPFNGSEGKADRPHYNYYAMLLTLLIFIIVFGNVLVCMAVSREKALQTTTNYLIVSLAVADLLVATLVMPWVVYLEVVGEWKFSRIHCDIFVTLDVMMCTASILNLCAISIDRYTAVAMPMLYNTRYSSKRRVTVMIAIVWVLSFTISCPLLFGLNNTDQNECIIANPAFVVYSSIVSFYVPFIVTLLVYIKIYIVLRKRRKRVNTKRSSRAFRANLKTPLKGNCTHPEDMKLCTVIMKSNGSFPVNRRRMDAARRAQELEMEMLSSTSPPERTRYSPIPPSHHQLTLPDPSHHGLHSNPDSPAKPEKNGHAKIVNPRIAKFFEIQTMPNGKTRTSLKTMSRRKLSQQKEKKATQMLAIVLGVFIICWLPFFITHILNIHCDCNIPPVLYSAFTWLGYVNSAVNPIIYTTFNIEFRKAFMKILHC

The test system of data set [15] is Caudate-putamen. Put plainly: In vivo displacement of [3H]Nemonapride from dopamine D2 receptor in Sprague-Dawley rat medial of caudate putamen at 13.75 mg/kg, ip qd for 28 days by autoradiography relative to control. It is filed as functional. As to conditions: route intraperitoneal. The procedure, abridged:
as §4

In general, inhibition in vivo refers to the relative decrease from the control value, in per cent. In general, inhibition refers to the relative decrease from the control value, in per cent. As usually defined, the Ki is a dissociation constant, usually derived from enzyme kinetics or from competition with a known ligand. Regarding `Clc1ccc2c(c1)N=C(N1CCNCC1)c1cccnc1O2`, the inhibition in vivo at 13.75 mg/kg is 108% in [1]; 178% in data set [2]; 152% in data set [3]; 87% in [5]; 53% in data set [6]; 96% in data set [7]. Moreover, the inhibition in vivo at 13.75 mg/kg was found to be 97% in [12], 132% in data set [13] and 110% in [15]. Moreover, the inhibition in data set [4] was 88%; in data set [11] it was 28%; in data set [14], 140%. Further, the Ki in [8] is 131 nM; in data set [9], 375 nM. In addition, the “log K” value in data set [10] was 2.68.
